# According to paper PMC5783483 (Molecular Medicine Reports, 2017):
# Marks after values point to notes of the source that are not given here.
# What was measured:
# Format in all cases: in vivo, BALB/c/nu nude mice
# Settings in all cases: Taxol 5 mg/kg injection twice per week
# [1] = test system: MCF-7 xenograft; assay: Breast cancer MCF-7 xenograft model
# In short: (§1)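 Six-week-old female BALB/c/nu nude mice (16–22 g) bearing MCF-7 or MCF-7/T xenografts, housed at 25°C on a 12-h light/dark cycle. Mice were randomized into four groups of five at a mean tumor volume of 100–250 mm3. Read-outs were RTV T/C and excised tumor weight, as mean ± SD.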
# [2] = test system: MX-1/T xenograft; assay: Breast cancer MX-1/T xenograft model
# In short: (§2)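 Six-week-old female BALB/c/nu nude mice (15–16 g) bearing MX-1 or MX-1/T xenografts, housed at 25°C on a 12-h light/dark cycle. Mice were randomized into four groups of five once mean tumor volume reached 100–250 mm3. Read-outs were relative tumor volume T/C and excised tumor weight, as mean ± SD.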
# [3] = test system: MX-1 xenograft; assay: Breast cancer MX-1 xenograft model
# In short: as §2
# [4] = test system: MCF-7/T xenograft; assay: Breast cancer MCF-7/T xenograft model
# In short: as §1
smiles,measurement,setting,value
CC(=O)O[C@H]1C(=O)[C@@]2(C)[C@H]([C@H](OC(=O)c3ccccc3)[C@]3(O)C[C@H](OC(=O)[C@H](O)[C@@H](NC(=O)c4ccccc4)c4ccccc4)C(C)=C1C3(C)C)[C@]1(OC(C)=O)CO[C@@H]1C[C@@H]2O [Taxol],Body weight Final,[1]; 33 days,22.8 ± 2.3 g
same,Relative tumor volume Treated/control ratio,[1]; 33 days,6.75%
same,Relative tumor volume x±SD,[1]; 33 days,0.34±0.22^a
same,Tumor volume Final,[1]; 33 days,68.3±32.5^a mm3
same,Tumor weight Inhibition,[1]; 33 days,96.36%
same,Tumor weight x±SD,[1]; 33 days,0.04±0.02^a g
same,Body weight Initial,[1]; before treatment,21.0 ± 1.6 g
same,Tumor volume Initial,[1]; before treatment,227.4±74.6 mm3
same,Body weight Final,[2]; 13 days,20.4 ± 0.9 g
same,Relative tumor volume Treated/control ratio,[2]; 13 days,95.13%
same,Relative tumor volume x±SD,[2]; 13 days,22.71±11.09
same,Tumor volume Final,[2]; 13 days,"2,183.1±1,091.0 mm3"
same,Tumor weight x±SD,[2]; 13 days,1.58 ± 0.79 g
same,Body weight Initial,[2]; before treatment,15.6 ± 0.6 g
same,Tumor volume Initial,[2]; before treatment,95.7±17.1 mm3
same,Body weight Final,[3]; 13 days,20.8 ± 2.2 g
same,Relative tumor volume Treated/control ratio,[3]; 13 days,55.56%
same,Relative tumor volume x±SD,[3]; 13 days,12.27±2.33^b
same,Tumor volume Final,[3]; 13 days,"1,714.4±308.2^a mm3"
same,Tumor weight Inhibition,[3]; 13 days,41.56%
same,Tumor weight x±SD,[3]; 13 days,0.94±0.20^a g
same,Body weight Initial,[3]; before treatment,16.0 ± 0.7 g
same,Tumor volume Initial,[3]; before treatment,140.2±13.3 mm3
same,Body weight Final,[4]; 33 days,17.5 ± 2.1 g
same,Relative tumor volume x±SD,[4]; 33 days,12.59±3.17
same,Tumor volume Final,[4]; 33 days,"1,871.0±981.5 mm3"
same,Tumor weight x±SD,[4]; 33 days,1.36 ± 0.48 g
same,Body weight Initial,[4]; before treatment,16.8 ± 1.9 g
same,Tumor volume Initial,[4]; before treatment,132.5±45.3 mm3
